Data: ChEMBL document CHEMBL4364242, “Novel cationic bis(acylhydrazones) as modulators of Epstein-Barr virus immune evasion acting through disruption of interaction between nucleolin and G-quadruplexes of EBNA1 mRNA” (Eur J Med Chem, 2019)
Calls of active or inactive are those of the source. The rule behind the calls is not given here.

Tests used:
[1] = Growth inhibition of human MUTU-I cells incubated for 24 hrs by MTT assay
Outline: (§1)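 Mutu-1 EBV-positive Burkitt lymphoma cells, about 30,000 per well, treated with compound (0.5–100 μM) or DMSO for 24 or 48 h. MTT (5 mg/mL) added for 4 h, formazan dissolved in isopropanol/0.1 N HCl/10% Triton X-100, absorbance at 540 nm; viability expressed versus DMSO.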

[2] = Growth inhibition of human MUTU-I cells incubated for 48 hrs by MTT assay; outline: as §1
NCI-H1299 [3] = experiment: Immunostimulatory activity in human H1299 cells transfected with murine MHC class I Kb and 235GAr-OVA cocultured with mouse CD8+ T-cells assessed as increase in IL-2 level at 5 or 10 uM incubated for 3 days by ELISA; type: functional
Outline: (§2)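 H1299 cells co-transfected with mouse Kb and OVA or GAr-OVA, treated with 5 or 10 μM compound or DMSO. After 40 h, 10^5 cells co-cultured with 4×10^5 naive OT-I CD8+ T cells from female mouse lymph nodes, 37 °C, for 3 days. IL-2 in supernatant measured by ELISA.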

human gammaherpesvirus 4 [4] = experiment: Binding affinity to EB virus F-g4-EBNA1 mRNA assessed as increase in melting temperature at 1 uM by fluorescence method
Homo sapiens = species: Homo sapiens; experiment: Binding affinity to […] assessed as increase in melting temperature at 1 uM by fluorescence method
Outline: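 F-25TAG-T telomeric DNA (5'-FAM/3'-TAMRA) melted with 1 μM ligand in K-100 buffer (10 mM LiAsO2Me2, 100 mM KCl, pH 7.3). Heating 25–95 °C at 0.5 °C/min. ΔTm derived from first-derivative Tm maxima relative to the no-ligand run.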

[5] = Binding affinity to […] (unknown origin) assessed as increase in melting temperature at 1 uM by fluorescence method
Outline: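 Labeled F-myc22-T DNA (5'-FAM/3'-TAMRA) melted with 1 μM ligand in K-1 buffer (10 mM LiAsO2Me2, 1 mM KCl, 99 mM LiCl, pH 7.3). Ramp 0.5 °C/min from 25 to 95 °C. Tm taken from first-derivative maxima and ΔTm calculated versus ligand-free control.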

[6] = Displacement of TO from EB virus g4-EBNA1 mRNA measured after 5 mins by FID assay; design: species or system human gammaherpesvirus 4
Outline: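 g4-EBNA1 RNA annealed 95 °C 5 min in K100 buffer (10 mM KAsO2Me2, 100 mM KCl, 1 mM EDTA, 1% DMSO), then mixed with TO; final 0.25 μM RNA and 0.5 μM TO, ligand 0–2.5 μM. Fluorescence read after 5 min shaking (485/520 nm), in duplicate. Displacement = 100×(1−F/F0); DC50 interpolated from the curve.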

human gammaherpesvirus 4 [7] = experiment: Binding affinity to EBNA1 G4-quadruplex in human H1299 cells assessed as EB virus EBNA1 expression at 10 uM incubated for 40 hrs by western blot analysis; type: cell-based
Outline: (§3)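 H1299 cells in RPMI-1640 with 10% FBS at 37 °C, 5% CO2, transiently transfected with EBNA1 or EBNA1ΔGAr constructs, then treated with 10 μM compound (DMSO vehicle) for 40 h. Lysates taken 48 h post-transfection and western blotted with anti-EBNA1 (OT1X). Levels normalized to GAPDH; at least three repeats.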

human gammaherpesvirus 4 [8] = experiment: Binding affinity to EBNA1 G4-quadruplex in human H1299 cells assessed as EB virus EBNA1 deleted GAr expression at 10 uM incubated for 40 hrs by western blot analysis; type: cell-based; outline: as §3
NCI-H1299 [9] = experiment: Effect on OVA expression in human H1299 cells at 10 uM incubated for 40 hrs by western blot analysis; type: functional; design: unit not given here
Outline: (§4)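 OVA or 235GAr-OVA constructs transiently transfected into H1299 cells, followed by 40 h exposure to 10 μM compound or DMSO. Whole-cell lysates immunoblotted with rabbit anti-OVA; signal normalized to GAPDH. Experiments repeated at least three times.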

NCI-H1299 [10] = experiment: Effect on 235Gar-OVA expression in human H1299 cells at 10 uM incubated for 40 hrs by western blot analysis; type: functional; design: unit not given here; outline: as §4
[11] = Inhibition of native NCL/EB virus G4-EBNA1 mRNA interaction in human H1299 cells assessed as reduction in PLA signals per cell at 5 uM incubated for overnight by proximity ligation assay (reference value: 1.83 +/- 0.54); type: cell-based
[12] = Inhibition of human NCL/EB virus G4-EBNA1 mRNA interaction in human MUTU-I cells assessed as reduction in PLA signals per cell at 5 uM incubated for […] by proximity ligation assay (reference value: 1.68 +/- 0.44); type: cell-based
Outline: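 Mutu-1 cells carrying endogenous EBNA1 treated 36 h with 5 μM compound or DMSO. Processed by EBNA1 mRNA in situ hybridization combined with an anti-nucleolin PLA; nuclear PLA dots per cell counted across two biological replicates, ≥200 cells per sample.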

[13] = Inhibition of recombinant NCL (unknown origin)/EB virusG4-EBNA1 mRNA interaction at 10 uM by RNA pull-down assay
Outline: (§5)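 Biotin-TEG RNA (g4-EBNA1 or non-G4 GM) folded in 10 mM Tris pH 7.5, 100 mM KCl, 0.1 mM EDTA (95 °C 5 min, cooled 2 °C/min), then bound to blocked streptavidin beads. 200 ng recombinant NCL added for 90 min at room temperature with 10 μM compound or DMSO. Beads washed up to 800 mM KCl; eluates western-blotted for NCL.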

[14] = Inhibition of recombinant NCL (unknown origin)/GM mRNA (unknown origin) interaction at 10 uM by RNA pull-down assay; outline: as §5
NCI-H1299 [15] = experiment: Immunostimulatory activity in human H1299 cells transfected with murine MHC class I Kb and OVA cocultured with mouse CD8+ T-cells assessed as increase in IL-2 level at 5 or 10 uM incubated for 3 days by ELISA; type: functional, cell-based; outline: as §2
NCI-H1299 [16] = experiment: Effect on 235Gar-OVA expression in human H1299 cells incubated for 40 hrs by western blot analysis; type: functional, cell-based
Outline: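 235GAr-OVA-transfected H1299 cells treated 40 h with compound at 0, 7.5, 10 or 15 μM. Anti-OVA western blot with band intensities normalized to GAPDH.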

NCI-H1299 [17] = experiment: Immunostimulatory activity in human H1299 cells transfected with murine MHC class I Kb and 235GAr-OVA cocultured with mouse CD8+ T-cells assessed as increase in IL-2 level at 10 uM incubated for 3 days by ELISA; type: functional
Outline: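 Kb/235GAr-OVA co-transfected H1299 cells, exposed to compound for 40 h, then 10^5 cells incubated 3 days at 37 °C with 4×10^5 OT-I CD8+ T cells. Supernatant IL-2 quantified by ELISA.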

| Compound | GI50 at 24 h [1] [µM] | GI50 at 48 h [2] [µM] | fold change (FC) (NCI-H1299 [3]) | ΔTm (human gammaherpesvirus 4 [4]) [°C] | ΔTm (Homo sapiens) [°C] | ΔTm [5] [°C] | IC50 [6] [µM] | Activity (human gammaherpesvirus 4 [7]) | Activity (human gammaherpesvirus 4 [8]) | Activity (NCI-H1299 [9]) | Activity (NCI-H1299 [10]) | Activity [11] | Activity [12] | fold change (FC) [13] | inhibition [14] | Activity (NCI-H1299 [15]) | Activity (NCI-H1299 [16]) | fold change (FC) (NCI-H1299 [17]) | Activity (human gammaherpesvirus 4 [4]) |
| --- | --- | --- | --- | --- | --- | --- | --- | --- | --- | --- | --- | --- | --- | --- | --- | --- | --- | --- | --- |
| C[n+]1ccc(/C=N/NC(=O)c2ccc3ccc4ccc(C(=O)N/N=C/c5cc[n+](C)c6ccccc56)nc4c3n2)c2ccccc21.[I-].[I-] | 50 to 100 | 20 | >2 | 20 to 30 | 15 to 30 | 15 to 30 | 0.3 | Active | inactive | 96 | 189 | 0.4 | 0.59 | 10 | inactive | inactive | Dose-dependent effect |  |  |
| C[n+]1ccc(/C=N/NC(=O)c2cccc(C(=O)N/N=C/c3cc[n+](C)c4ccccc34)n2)c2ccccc21.[I-].[I-] | > 100 | ≥ 100 |  |  | 15 to 30 | 15 to 30 | 0.26 | Active | inactive | 101 | 162 | 0.27 |  | 10 | inactive | inactive | Dose-dependent effect | >2 | Active |
